≈ marks a conversion by molar mass, not a printed value.
What was measured:
[1] = Toxicity in human RBC assessed as hemolysis upto 128 ug/ml; type: cell-based; settings: erythrocyte
Candida albicans [2] = test: Effect on sterol profile of Candida albicans ATCC 24433 assessed as ergosterol level at 0.125 ug/ml for 24 hrs by spectrophotometry; type: functional; settings: in the assay text read “ergostenol level” for “ergosterol level”
Method in brief: (§1)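 C. albicans ATCC 24433 grown with subinhibitory (<MIC) compound concentrations. Cellular sterols extracted. Sterol content read spectrophotometrically by scan at 230–300 nm, and individual intermediates quantified by GC–MS. Values are average % of total sterols from two experiments, with standard error of the mean.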

Candida albicans [3] = test: Effect on sterol profile of Candida albicans ATCC 24433 assessed as cholesta-5,24-dien-3-ol level at 0.125 ug/ml for 24 hrs by spectrophotometry (reference value: 3.58 +/- 0.52 %); type: functional; method in brief: as §1
Candida albicans [4] = test: Effect on sterol profile of Candida albicans ATCC 24433 assessed as ergosta-7,22-dien-3-ol,(3a'22E) level at 0.25 ug/ml for 24 hrs by spectrophotometry; type: functional; settings: in the assay text read “by GC-MS” for “by spectrophotometry”; method in brief: as §1
Candida albicans [5] = test: Effect on sterol profile of Candida albicans ATCC 24433 assessed as cholesta-8,24-dien-3-ol,4-methyl-(3a',4a') level at 0.25 ug/ml for 24 hrs by spectrophotometry (reference value: 7.19 +/- 0.65 %); type: functional; settings: in the assay text read “by GC-MS” for “by spectrophotometry”; method in brief: as §1
Candida tropicalis [6] = test: Antifungal activity against Candida tropicalis ATCC 750 after 72 hrs by broth microdilution method; type: functional; settings: ATCC 750, 72 h
Method in brief: (§2)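 CLSI broth microdilution against yeasts (M27-A3) and filamentous fungi (M38-A2). Read-outs: IC50 (concentration giving 50% growth inhibition), MIC, and MFC (minimum fungicidal concentration), all in μg/mL. Assay done twice in triplicate.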

Candida albicans [7] = test: Effect on sterol profile of Candida albicans ATCC 24433 assessed as ergosterol level at 0.25 ug/ml for 24 hrs by spectrophotometry (reference value: 73.34 +/- 2.53 %); type: functional; settings: in the assay text read “by GC-MS” for “by spectrophotometry”; method in brief: as §1
Candida albicans [8] = test: Effect on sterol profile of Candida albicans ATCC 24433 assessed as ergosta-7,22-dien-3-ol,(3a'22E) level at 0.125 ug/ml for 24 hrs by spectrophotometry; type: functional; method in brief: as §1
Aspergillus niger [9] = test: Antifungal activity against Aspergillus niger ATCC 10578 after 48 hrs by broth microdilution method; type: functional, organism-based; settings: ATCC 10578, 48 h; method in brief: as §2
Candida tropicalis [10] = test: Antifungal activity against Candida tropicalis ATCC 750 after 24 to 36 hrs by broth microdilution method; type: functional, organism-based; method in brief: as §2
Candida albicans [11] = test: Effect on sterol profile of Candida albicans ATCC 24433 assessed as squalene level at 0.25 ug/ml for 24 hrs by spectrophotometry (reference value: 7.17 +/- 0.35 %); type: functional; method in brief: as §1
Candida albicans [12] = test: Antifungal activity against Candida albicans ATCC 24433 after 24 to 36 hrs by broth microdilution method; type: functional, organism-based; method in brief: as §2
Cryptococcus neoformans [13] = test: Antifungal activity against Cryptococcus neoformans ATCC 34664 after 24 to 36 hrs by broth microdilution method; type: functional, organism-based; method in brief: as §2
Candida albicans [14] = test: Effect on sterol profile of Candida albicans ATCC 24433 assessed as lichesterol level at 0.125 ug/ml for 24 hrs by spectrophotometry; type: functional; method in brief: as §1
Candida albicans [15] = test: Antifungal activity against Candida albicans ATCC 10231 after 72 hrs by broth microdilution method; type: functional; settings: ATCC 10231, 72 h; method in brief: as §2
Candida albicans [16] = test: Effect on sterol profile of Candida albicans ATCC 24433 assessed as cholesta-8,24-dien-3-ol,4-methyl-(3a',4a') level at 0.125 ug/ml for 24 hrs by spectrophotometry (reference value: 7.19 +/- 0.65 %); type: functional; method in brief: as §1
Aspergillus niger [17] = test: Antifungal activity against Aspergillus niger ATCC 10578 after 72 hrs by broth microdilution method; type: functional; settings: ATCC 10578, 72 h; method in brief: as §2
Candida albicans [18] = test: Antifungal activity against Candida albicans ATCC 24433 after 72 hrs by broth microdilution method; type: functional; settings: ATCC 24433, 72 h; method in brief: as §2
Candida albicans [19] = test: Effect on sterol profile of Candida albicans ATCC 24433 assessed as lichesterol level at 0.25 ug/ml for 24 hrs by spectrophotometry; type: functional; settings: in the assay text read “by GC-MS” for “by spectrophotometry”; method in brief: as §1
Candida albicans [20] = test: Effect on sterol profile of Candida albicans ATCC 24433 assessed as squalene level at 0.125 ug/ml for 24 hrs by spectrophotometry (reference value: 7.17 +/- 0.35 %); type: functional; method in brief: as §1
Candida albicans [21] = test: Effect on sterol profile of Candida albicans ATCC 24433 assessed as ergosterol level at 0.125 ug/ml for 24 hrs by spectrophotometry (reference value: 73.34 +/- 2.53 %); type: functional; method in brief: as §1
Nakaseomyces glabratus [22] = test: Antifungal activity against Candida glabrata NCYC 388 after 24 to 36 hrs by broth microdilution method; type: functional, organism-based; method in brief: as §2
Candida albicans [23] = test: Antifungal activity against Candida albicans ATCC 10231 after 24 to 36 hrs by broth microdilution method; type: functional, organism-based; method in brief: as §2
Cryptococcus neoformans [24] = test: Antifungal activity against Cryptococcus neoformans ATCC 34664 after 72 hrs by broth microdilution method; type: functional; settings: ATCC 34664, 72 h; method in brief: as §2
Candida albicans [25] = test: Effect on sterol profile of Candida albicans ATCC 24433 assessed as ignosterol level at 0.25 ug/ml for 24 hrs by spectrophotometry; type: functional; settings: in the assay text read “by GC-MS” for “by spectrophotometry”; method in brief: as §1
Candida albicans [26] = test: Effect on sterol profile of Candida albicans ATCC 24433 assessed as ergosterol level at 0.25 ug/ml for 24 hrs by spectrophotometry; type: functional; settings: in the assay text read “ergostenol level” for “ergosterol level”; method in brief: as §1
Nakaseomyces glabratus [27] = test: Antifungal activity against Candida glabrata NCYC 388 after 72 hrs by broth microdilution method; type: functional; settings: NCYC 388, 72 h; method in brief: as §2
[28] = Metabolic stability in human liver microsomes after 30 mins by LC-MS/MS analysis; type: ADME; settings: read-out: Stability
Method in brief: (§3)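 Test compounds were incubated 30 min with liver microsomes (human or mouse, per line), and values are reported as % metabolic stability after 30 min.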

Candida albicans [29] = test: Effect on sterol profile of Candida albicans ATCC 24433 assessed as ignosterol level at 0.125 ug/ml for 24 hrs by spectrophotometry; type: functional; method in brief: as §1
Candida albicans [30] = test: Effect on sterol profile of Candida albicans ATCC 24433 assessed as cholesta-5,24-dien-3-ol level at 0.25 ug/ml for 24 hrs by spectrophotometry (reference value: 3.58 +/- 0.52 %); type: functional; settings: in the assay text read “by GC-MS” for “by spectrophotometry”; method in brief: as §1
[31] = Metabolic stability in mouse liver microsomes after 30 mins by LC-MS/MS analysis; type: ADME; settings: read-out: Stability; method in brief: as §3
[32] = Toxicity in human RBC assessed as hemolysis at 512 ug/ml; type: cell-based, Erythrocyte; settings: red blood cells, read-out: Activity
HEK293 = test: Cytotoxicity against HEK293 cells after 24 hrs by MTT assay; type: cell-based; settings: Homo sapiens, HEK293, 24 h
[33] = Toxicity in human RBC assessed as partial hemolysis at 256 ug/ml; type: cell-based; settings: erythrocyte

Compound | Activity [1] | Activity (Candida albicans [2]) | MFC (Candida tropicalis [6]) | IC50 (Aspergillus niger [9]) | MIC (Aspergillus niger [9]) | IC50 (Candida tropicalis [10]) | MIC (Candida tropicalis [10]) | IC50 (Candida albicans [12]) | MIC (Candida albicans [12]) | IC50 (Cryptococcus neoformans [13]) | MIC (Cryptococcus neoformans [13]) | MFC (Candida albicans [15]) | MFC (Aspergillus niger [17]) | MFC (Candida albicans [18]) | IC50 (Nakaseomyces glabratus [22]) | MIC (Nakaseomyces glabratus [22]) | IC50 (Candida albicans [23]) | MIC (Candida albicans [23]) | MFC (Cryptococcus neoformans [24]) | MFC (Nakaseomyces glabratus [27]) | further results
CCC(C)(C)c1ccc(CC(C)CN2C[C@@H](C)O[C@@H](C)C2)cc1 (some centres undefined) [AMOROLFINE] | Non-toxic | 11.56% | > 256 mg/L | 0.125 mg/L (≈ 0.394 µM) | 0.5 mg/L (≈ 1.57 µM) | 0.173 mg/L (≈ 0.545 µM) | 0.5 mg/L (≈ 1.57 µM) | 0.028 mg/L (≈ 0.0882 µM) | 1 mg/L (≈ 3.15 µM) | 0.031 mg/L (≈ 0.0976 µM) | 0.125 mg/L (≈ 0.394 µM) | 32 mg/L (≈ 101 µM) | > 256 mg/L | 8 mg/L (≈ 25.2 µM) | 0.038 mg/L (≈ 0.12 µM) | 0.125 mg/L (≈ 0.394 µM) | 0.1 mg/L (≈ 0.315 µM) | 0.25 mg/L (≈ 0.787 µM) | 64 mg/L (≈ 202 µM) | 32 mg/L (≈ 101 µM) | Activity (Candida albicans [3]): 0.44%; Activity (Candida albicans [4]): 15.81%; Activity (Candida albicans [5]): 12.03%; Activity (Candida albicans [7]): 6.13%; Activity (Candida albicans [8]): 15.28%; Activity (Candida albicans [11]): 17.08%; Activity (Candida albicans [14]): 8.26%; Activity (Candida albicans [16]): 12.26%; Activity (Candida albicans [19]): 32.13%; Activity (Candida albicans [20]): 22.04%; Activity (Candida albicans [21]): 30.16%; Activity (Candida albicans [25]): 11.11%; Activity (Candida albicans [26]): 5.71%
CC(Cc1ccc([Si](C)(C)C)cc1)CN1C[C@@H](C)O[C@@H](C)C1 (some centres undefined) | Non-toxic | 5.19% | 64 mg/L (≈ 200 µM) | 0.5 mg/L (≈ 1.56 µM) | 2 mg/L (≈ 6.26 µM) | 0.164 mg/L (≈ 0.513 µM) | 0.5 mg/L (≈ 1.56 µM) | 0.043 mg/L (≈ 0.135 µM) | 0.125 mg/L (≈ 0.391 µM) | 0.079 mg/L (≈ 0.247 µM) | 0.125 mg/L (≈ 0.391 µM) | 1 mg/L (≈ 3.13 µM) | 256 mg/L (≈ 801 µM) | 0.5 mg/L (≈ 1.56 µM) | 0.017 mg/L (≈ 0.0532 µM) | 0.125 mg/L (≈ 0.391 µM) | 0.25 mg/L (≈ 0.782 µM) | 0.5 mg/L (≈ 1.56 µM) | 2 mg/L (≈ 6.26 µM) | 2 mg/L (≈ 6.26 µM) | remaining at 0.5 h [28]: 27.3%; Activity (Candida albicans [29]): 7.23%; Activity (Candida albicans [30]): 0.87%; Activity (Candida albicans [3]): 15.34%; Activity (Candida albicans [5]): 27.78%; Activity (Candida albicans [7]): 11.12%; Activity (Candida albicans [11]): 13.82%; Activity (Candida albicans [14]): 29.84%; remaining at 0.5 h [31]: 6.2%; Activity (Candida albicans [16]): 5.36%; Activity (Candida albicans [20]): 21.52%; hemolysis at 512 ug/ml [32]: 7%; Activity (Candida albicans [21]): 15.52%; Activity (Candida albicans [25]): 42.29%; Activity (Candida albicans [26]): 4.12%
CNC1CCN(CC(C)Cc2ccc([Si](C)(C)C)cc2)CC1 (centres undefined) | Non-toxic | – | 16 mg/L (≈ 50.2 µM) | 1.25 mg/L (≈ 3.92 µM) | 2 mg/L (≈ 6.28 µM) | 5.87 mg/L (≈ 18.4 µM) | 16 mg/L (≈ 50.2 µM) | 1.55 mg/L (≈ 4.87 µM) | 4 mg/L (≈ 12.6 µM) | 3.77 mg/L (≈ 11.8 µM) | 8 mg/L (≈ 25.1 µM) | 2 mg/L (≈ 6.28 µM) | 64 mg/L (≈ 201 µM) | 8 mg/L (≈ 25.1 µM) | 1.63 mg/L (≈ 5.12 µM) | 2 mg/L (≈ 6.28 µM) | 1 mg/L (≈ 3.14 µM) | 2 mg/L (≈ 6.28 µM) | 8 mg/L (≈ 25.1 µM) | 4 mg/L (≈ 12.6 µM) | IC50 (HEK293): 9.81 mg/L (≈ 30.8 µM); Activity [33]: Toxic

— ChEMBL document CHEMBL3751707, “Silicon Incorporated Morpholine Antifungals: Design, Synthesis, and Biological Evaluation” (ACS Med Chem Lett, 2015)
